This note sets out measurements from the EternaBench riboswitch data.

The data set relates to MS2 coat protein. The data set is described as follows: apparent Kd, MS2 coat protein; higher = weaker binding; RNA-MaP array; FMN 200 µM where present. Summed up:
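SNAP-549-labelled MS2 coat protein, doubled from 0.7 or 1.5 nM to 3 µM, was titrated over designs transcribed by stalled E. coli RNA polymerase on Illumina sequencing-chip clusters. Titrations were run without and then with constant ligand in 100 mM Tris-HCl pH 7.5, 80 mM KCl, 4 mM MgCl2, BSA, DTT, yeast tRNA and Tween-20. The apparent Kd is the median of filtered per-cluster fits to green signal normalised to red-channel RNA signal and control-cluster median Fmax.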

[1] abbreviates: designed as: OFF switch for flavin mononucleotide, no ligand.
Setting [2] is: ligand present: flavin mononucleotide, designed as: OFF switch for flavin mononucleotide.
[3] abbreviates: designed as: ON switch for flavin mononucleotide, no ligand.
The mark [4] stands for this setting: ligand present: flavin mononucleotide, designed as: ON switch for flavin mononucleotide.

“GGAUAGGACAGAGGAUAUACAUGCUAGAGAUACUAGCAAAAUUUCCUCACAUGAGGAUCACCCAUGUAGAAGGCUGUCCUAUCG”: the “apparent Kd” value is, setting by setting: under setting [1], 28.5 nM; under setting [2], 673 nM.
As to “UUAAUUAUACAAGGAUAUCUAUUGUUCUUUCGACUUACAUGAGGAUCACCCAUGUUAAUAUAUAUAGAGAAGGUGUAUUUUCAG”, the “apparent Kd” value runs as follows: under setting [3], 43.3 nM; under setting [4], 25.4 nM.
For “CGAUUGACGUAGAAGGGACUUAAGGGACAAAGCAUGCGAACGGACGGACAUGAGGAUCACCCAUGUCAGGAUAUACGUUCAUUU”, the “apparent Kd” value by setting is: under setting [1], 5.27 nM; under setting [2], 6 nM.
For “UAAGAGUGAGGAUAUACGUCGCUGGUCCGGAUGGACGCAUGACAUGAGGAUCACCCAUGUAGAAGGCACAAAAC”, in that order: 35 nM and 130 nM.
Consider “AGUCGGAGCAGAGGAUAUACAUGAGGAUCACCCAUGUAAUUAAGUGAAGCCUGGAAACAGGCAAUGUAGAAGGCUGCUCCGACA”, for which the “apparent Kd” value is, setting by setting: under setting [1], 9.44 nM; under setting [2], 51.7 nM.
In the case of “UUUAUAUAGUAAGGAUAUGUAUUAUUUCUAUCAACAGAAGGUACUGACAUGAGGAUCACCCAUGUUUUAGUGUGGGCAUGUAGU”, the “apparent Kd” value reads like this: under setting [1], 261 nM; under setting [2], 381 nM.
Turning to “AAUGUUUGAUUCCACUUAUACAUGAGGAUCACCCAUGUUAUCGAGGAUAUGCAUUAGAGUGUUUAGCAGAAGGCGAUGUAAAUG”, the “apparent Kd” value by setting is: under setting [1], 7.34 nM; under setting [2], 24.1 nM.
As to “GUCAGCUCGUGAGGAUAUACAACACUGCUUAGGCAGUGUAUUAAGAUCACAUGAGGAUCACCCAUGUAGAAGGCACGAGCUGAU”, the “apparent Kd” value was 13.6 nM under setting [1] and 222 nM under setting [2].
Regarding “UCCUACAUGGGAGGAUAUCCUCAUGAGACAUGAGGAUCACCCAUGUAUUAUAAGCCGAAAGGCAAGGAGAAGGCCCAUGUAGGU”, the “apparent Kd” value turned out to be 34.9 nM under setting [3] and 18 nM under setting [4].
Regarding “GAUUAUAAGUAAGGAUAUGUAUAUGAAACAUAUACAGAAGGUACAUGAGGAUCACCCAUGUUCUUGCAGCGUGAAUAUGUAAUC”, the “apparent Kd” value under setting [1] amounted to 19.1 nM and the “apparent Kd” value under setting [2] stood at 28.5 nM.
For “GUGCGGUAGGAGAAGGACGGAGGCUUCUUUUCAUACAUGAGGAUCACCCAUGUAGGAUAUCCUACCUCACGCGGCCUACUUCUG”, in that order: 5.22 nM and 5.06 nM.
In the same order, the values of “GCCUAGCUAGGAUAUACCCAGGGUUUGUUCUCUAACGACACACAUGAGGAUCACCCAUGUAGAAGGAGCCGGGA” are 47.2 nM and 41.4 nM.
Turning to “GUAGCUAUUAUUAUACAUGAGGAUCACCCAUGUUACAUGUGUAAGGAUAUUGAUGUUUUUAUUAUCAAGAAGGUACUAUGCUAC”, the “apparent Kd” value under setting [3] came to 12.3 nM and the “apparent Kd” value under setting [4] came to 8.75 nM.
In the same order, the values of “UGUUGUAUUACAGGAUAUCUAUUGUUUUUAUUUAGAGAAGGGUAUUCACAUGAGGAUCACCCAUGUAUAUACGAGGAAGUUGUG” are 59.4 nM and 63.2 nM.
As for “UUGGCGCGAUCCUUGGUCUCACAUGAGGAUCACCCAUGUAGAGAGGAUAUGCAUAGGGCCCAAUGGCAGAAGGCUCUACAUGAG”, the “apparent Kd” value was determined as 67.1 nM under setting [1] and 71.2 nM under setting [2].
For “UCCUGGCGAGGAUAUACAAAGUUUUUUACGUUUUGUUACGAACAUGAGGAUCACCCAUGUAGAAGGUGCUGCUG”, in that order: 62.2 nM and 58.1 nM.
With “AGCUACGUUUCGUAGCAGUGUCAUCGAGAAGGCCUCAUUACAUGAGGAUCACCCAUGUAAGCAUGGGAGGAUAUCGAUGAUACA”, the “apparent Kd” value reads like this: under setting [3], 36.5 nM; under setting [4], 15.6 nM.
On to “GGUUAUUGCAAGGAUAUGCUUUUUUUUUAUAUUGCAGAAGGUGCAACAUGAGGAUCACCCAUGUUGGAGGGUUU”, for which the “apparent Kd” value is, setting by setting: under setting [1], 24.5 nM; under setting [2], 42.9 nM.
On to “CGGCGCUGUCGAGAGGAUAUGCGGUGAUGGACAUGAGGAUCACCCAUGUUAGCGAUAGCAUCACGGUAGAAGGCUCUACGGCUGC”, for which the “apparent Kd” value runs as follows: under setting [3], 12 nM; under setting [4], 11.3 nM.
For “ACUCGAUUUUUGGGUAUACUAUAUGAGGAUAUCAUACAUCUAUACAUGAGGAUCACCCAUGUGACUGAGAAGGCAUAUAUAAUA”, in that order: 18.8 nM and 9.15 nM.
For the sequence “AAAAAGCGAGGAUAUACAUGAGGAUCACCCAUGUAAAAAACAUGGGAUGAAACAUCAUGUAGAAGGCGCAAAAA”, the “apparent Kd” value reads like this: under setting [1], 22.6 nM; under setting [2], 26 nM.
On to “UGCGUACAAGCAGACAUGAGGAUCACCCAUGUGGUCUCAUGCGAGGAUAUCGGGAAGGAGGAUUCCGAGAAGGUGCGGUGAGCC”, for which the “apparent Kd” value runs as follows: under setting [3], 157 nM; under setting [4], 39.6 nM.
Regarding “UGUGCGUAUGUGAGGAUAUGCUGGUCCUUGGAUCAGCAGAAGGCACAUGAGGAUCACCCAUGUGGUGUCGUACC”, the “apparent Kd” value is, setting by setting: under setting [1], 314 nM; under setting [2], 48 nM.
For “GGAUCGAGUGUGAGGAUAUGCUGGUCCUUGGAUCAGCAGAAGGCACAUGAGGAUCACCCAUGUGAUAUCGAUCC”, in that order: 56.1 nM and 541 nM.
For “UUUUACCAAGGAUAUACAUUUUUUUUAUUAUUUUCAUUAUAACAUGAGGAUCACCCAUGUAGAAGGUGGAUUUU”, in that order: 54 nM and 47.9 nM.
In the same order, the values of “ACGGAGCUAGGAUAUACAUGAGGAUCACCCAUGUAUGAUGCGGCGCCCUUUUGCGCCUGUAGAAGGAGCACCGU” are 15.9 nM and 16.5 nM.
As for “GCAAAGCCUGACAUGAGGAUCACCCAUGUUAGAUUGUUAUGUCAGGAUAUUGUCUAGAAACUAGACAAGAAGGGAUGCUUUGCC”, the “apparent Kd” value came out at 734 nM under setting [3] and 51.3 nM under setting [4].
In the case of “UUUUUUAAGUAAGGAUAUCGGUCUUAGUUAGGUCGAGAAGGUACAUGAGGAUCACCCAUGUUGUUUUUUUUUUCUUUUUUUUUU”, the “apparent Kd” value was 9.51 nM under setting [1] and 14.1 nM under setting [2].
In the same order, the values of “GCAGGAUAAGUGAGGAUAUACCUCUGGAUACAGAGGUAGAAGGCACAUGAGGAUCACCCAUGUCUAUAACCUGC” are 15.5 nM and 22.4 nM.
In the same order, the values of “GGAUAGGACAGAGGAUAUACGUGCUAGAGAUACCAGCAAAAUUUCCUCACAUGAGGAUCACCCAUGUAGAAGGCUGUCCUAUCG” are 31.9 nM and 558 nM.
Regarding “CGGCAAGUCGUAGGAUAUGGUGAUGUACAUGAGGAUCACCCAUGUCCGUCUUCUCUCACAAGAUGCCAGAAGGGCGACUUCCGG”, the “apparent Kd” value under setting [3] came out at 829 nM and the “apparent Kd” value under setting [4] came to 340 nM.
For “CGCGCGGUGUAGAAGGGUGACAUGAGGAUCACCCAUGUGCGGAGGCGCCCAUUGACGCCUCCGCCACAGGAUAUACACCACGCC”, in that order: 46.8 nM and 66.9 nM.
For the sequence “UACAGCGUAGAUAAUAAUGAAUACAUGAGGAUCACCCAUGUAUAGGAUAUGCAGUGGAAUACACUGCAGAAGGAUACAUCGCUG”, the “apparent Kd” value is 16.4 nM under setting [1] and 23 nM under setting [2].
For the sequence “ACGUUUUAUGCAGGAUAUUGACUUAUAUUUAAACAAGAAGGGCAAUACAUGAGGAUCACCCAUGUUAUCAUGGUAUUUAAGUUC”, the “apparent Kd” value under setting [1] worked out at 82.2 nM and the “apparent Kd” value under setting [2] turned out to be 53.9 nM.
For “GUCAGCUCGUGAGGAUAUACAACACUGCUUCGGCAGUGUAUUAAGAUCACAUGAGGAUCACCCAUGUAGAAGGCACGGGCUGAU”, in that order: 14 nM and 323 nM.
Turning to “GGUGCGUUUGUGAGGAUAUGCUGGUCCUUGGAUCCGCAGAAGGCACAUGAGGAUCACCCAUGUGGUGUCGUACC”, the “apparent Kd” value runs as follows: under setting [1], 289 nM; under setting [2], 40.3 nM.

The apparent Kd is the concentration giving half-maximal binding under the conditions of the assay.
